From PubChem
CHRM5 PAM: potentiates acetylcholine response at human M5 receptor; P08912; CHO-K1 hM5, Fluo-8 calcium, ACh EC20 PAM; 0% = ACh EC20, 100% = ACh EC100; activation, % at 3 µM; actives 0.3% (n = 360,000); AID 624038;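 active = activation above the run cutoff, the mean activation of all test compounds plus 3 SD, cut at about 18% in these data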
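Measured by: Fluo-8 calcium fluorescence; material: human M5 receptor in CHO-K1 cells; schedule: Post-acetylcholine fluorescence recording 140 s; benchmarks: low control EC20 acetylcholine (0%), high control EC100 acetylcholine (100%); read-out: Max/basal fluorescence ratio as % of EC20–EC100 ACh window; compound: single dose, 3 µM nominal final test concentration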
CHRM5 antagonist: antagonists of human muscarinic M5 receptor (CHRM5); P08912; CHO-hM5 cells, Fluo-8 calcium fluorescence, ACh EC80; inhibition, % at 3 µM; actives 0.59% (n = 360,000); AID 624040;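 active = inhibition above a per-plate cutoff, the mean of that plate's test compounds plus 3 SD, cut at about 27% in these data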;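 also: 0% = acetylcholine EC80 with DMSO and 100% = DMSO without agonist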
CHRM4 agonist: CHRM4 agonism in calcium assay. P08173. CHO-K1 hM4/Gqi5, Fluo-8 calcium fluorescence; vehicle 0%, full acetylcholine response 100%. activation, % at 3 µM. actives 0.14% (n = 360,000). AID 624127;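 active = activation above the run mean over all test wells plus 3 SD, cut at about 32% in these data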;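 also: peak over basal fluorescence ratio per well then scaled between controls; 0% = DMSO wells and 100% = acetylcholine at EC100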
Target sequence (P08173 whole entry, looked up): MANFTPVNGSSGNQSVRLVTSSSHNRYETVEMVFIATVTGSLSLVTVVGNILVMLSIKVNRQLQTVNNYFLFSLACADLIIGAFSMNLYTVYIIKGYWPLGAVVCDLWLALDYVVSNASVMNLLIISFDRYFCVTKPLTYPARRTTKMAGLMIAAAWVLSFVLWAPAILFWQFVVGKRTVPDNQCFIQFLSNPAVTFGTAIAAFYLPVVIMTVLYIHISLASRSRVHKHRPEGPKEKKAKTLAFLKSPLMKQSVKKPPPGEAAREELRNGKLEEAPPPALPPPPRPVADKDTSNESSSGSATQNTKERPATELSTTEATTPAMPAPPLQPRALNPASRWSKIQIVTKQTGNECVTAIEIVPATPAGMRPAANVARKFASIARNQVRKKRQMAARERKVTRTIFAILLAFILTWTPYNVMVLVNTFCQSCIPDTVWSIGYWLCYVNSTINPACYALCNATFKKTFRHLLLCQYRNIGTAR
CHRM5 agonist: CHRM5 agonism in calcium assay. P08912. CHO-K1 hM5 cells, Fluo-8 calcium fluorescence; 0% DMSO wells, 100% maximal acetylcholine response. activation, % at 3 µM. actives 0.19% (n = 360,000);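 active = activation above the run's mean over test compounds plus 3 SD, cut at about 23% in these data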;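 also: signal is peak over basal fluorescence ratio across the kinetic read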
M4 PAM: positive allosteric modulators of human muscarinic M4 receptor | activation, % at 3 µM | actives 0.4% (n = 360,000) | CHO-K1 hM4/Gqi5, Fluo-8 calcium fluorescence, ACh EC20; 0% = ACh EC20, 100% = maximal ACh;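 active = activation above its plate's cutoff, the mean activation of sample wells plus 3 SD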
CHRM4 antagonist: antagonists of human muscarinic M4 receptor (CHRM4); P08173; CHO-hM4 cells, ACh EC80, Fluo-8 calcium fluorescence; inhibition, % at 3 µM; actives 0.73% (n = 360,000);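 active = inhibition above its plate's cutoff, the mean inhibition of sample wells plus 3 SD, cut at about 27% in these data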;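 also: 0% = acetylcholine EC80 with DMSO and 100% = DMSO without agonist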
Numbers without * were called inactive. Sampled rows, rich in hits. Any-hit rate of the full collection: about 1.8%.

SMILES	CHRM5 PAM	CHRM5 antagonist	CHRM4 agonist	CHRM5 agonist	M4 PAM	CHRM4 antagonist
CC1CCCC(C)N1C(=O)c1ccccc1Nc1ccc(SC(F)F)cc1 (configuration not stated)	22.4*	-6.0	-1.5	-5.8	-1.5	-7.3
Cc1nnc(NC(=O)c2sc3nc(-c4cccs4)cc(C(F)(F)F)c3c2N)s1	-6.6	15.5	33.6*	11.7	-12.1	6.7
CCc1cc(C(=O)NCC(C)(C)N2CCOCC2)sc1C	6.2	-2.0	0.2	-4.3	3.3	-3.3
Nc1cc(=O)[nH]c(SCc2ccc(Cl)cc2Cl)n1	-14.4	30.2*	11.5	10.8	-5.1	8.7
O=C(Cn1cnc2scc(-c3cccc([N+](=O)[O-])c3)c2c1=O)NCc1ccco1	2.4	6.4	4.7	1.3	1.9	-3.0
OCC[C@@H]1C[C@H](O)[C@@H](O)[C@@]2(Cc3ccccc3O2)O1	2.7	-0.7	-1.1	5.0	8.3	-1.4
CCOc1ccc(S(=O)(=O)NCCC(=O)NC2CCN(Cc3ccccc3)CC2)cc1	-0.3	-1.5	0.7	-3.5	2.7	-5.3
COC(=O)Cc1ccc(OC(=O)CCS(=O)(=O)c2ccc(C)cc2)cc1	0.9	0.2	0.3	-2.7	-0.3	-0.8
O=C(COc1ccc([N+](=O)[O-])cc1)Nc1ccc2c(c1)nc1n2CCOC1	5.8	-4.0	0.9	-3.7	-0.9	-14.6
CSc1nc(-c2ccc(Cl)cc2)c(C#N)c(=O)n1C	4.4	-3.1	1.8	2.9	20.1*	-10.0
COc1ccc(Cl)cc1C(=O)NCC(=O)OCc1ccccc1	-2.8	5.9	1.7	-3.8	9.0	-8.7
CN(C)c1ccc(-c2csc(C(O)c3ccc(F)c(F)c3)n2)cc1 (configuration not stated)	-17.7	37.2*	101.7*	50.0*	-14.7	45.6*
CN1CCCC(n2nc(Cc3ccc(Cl)cc3)c3ccccc3c2=O)CC1 (configuration not stated)	-17.3	5.0	5.3	1.6	-12.7	2.1
O=C(NC(c1ccc(Cl)cc1)c1cnccn1)C1CCN(Cc2cccc(C(F)(F)F)c2)CC1 (configuration not stated)	-2.8	3.4	3.0	-1.2	-1.1	-5.5
c1ccc(CN2OCC3Cn4c(nc5ccccc54)C32)cc1 (configuration not stated)	7.3	-2.8	0.5	-0.5	7.4	-16.3
Cc1c(C(=O)C(=O)NCc2cccs2)c2ccccc2n1C	-8.9	1.8	8.1	-3.5	-1.5	-1.5
Cc1ccnc(N/C=C(\C#N)c2nc(-c3cccc(Br)c3)cs2)c1	-14.2	21.2	135.1*	53.0*	-12.2	30.7*
Cc1c(C2(O)CCCCC2)[nH]c2cc(C(F)(F)F)ccc12	-27.8	4.7	11.2	-2.4	-18.5	33.3*
O=C(CSc1ncnc2[nH]ncc12)Nc1nc(-c2ccc(F)c(F)c2)cs1	-15.4	10.4	20.0	9.9	-20.0	31.3*
C(=C\c1ccccc1)/CN1CCN(C(c2cccc3ccccc23)c2nnnn2C2CCCC2)CC1 (configuration not stated)	-22.2	98.8*	1.3	-6.2	-15.6	96.5*
CCN(C1CCCCC1)S(=O)(=O)c1ccc(S(=O)(=O)NCc2ccncc2)cc1	-25.8	29.1*	24.6	11.3	-12.9	23.7
COc1ccc(NS(=O)(=O)c2ccc(N3CCCC3=O)cc2)cn1	-20.5	28.0*	20.7	2.8	-16.8	12.8
CC1CN(C/C(=N\O)C23CC4CC(CC(C4)C2)C3)CC(C)O1 (configuration not stated)	-0.2	-0.7	1.4	0.2	-2.2	3.3
O=C(Nc1ccccc1)Nc1ccc(F)c([N+](=O)[O-])c1	-14.2	27.0*	13.4	6.3	-9.6	9.3
Cc1cc(C)cc(N(CCC#N)C(=O)CSC2=Nc3ccccc3C3CC=NN23)c1 (configuration not stated)	13.5	-2.6	9.3	24.0*	-4.6	5.2
N#C/C(=C\c1ccc(Sc2ccc(Cl)cc2)o1)c1nc2ccccc2[nH]1	-16.3	29.5*	11.7	3.3	-8.1	12.2
